Key:
[1] = target: T1, human neutrophil elastase (HNE) (Homo sapiens, UniProt P08246); test: HNE inhibition assay; assay type: biochemical
T1 sequence (P08246 30-247 limits assumed): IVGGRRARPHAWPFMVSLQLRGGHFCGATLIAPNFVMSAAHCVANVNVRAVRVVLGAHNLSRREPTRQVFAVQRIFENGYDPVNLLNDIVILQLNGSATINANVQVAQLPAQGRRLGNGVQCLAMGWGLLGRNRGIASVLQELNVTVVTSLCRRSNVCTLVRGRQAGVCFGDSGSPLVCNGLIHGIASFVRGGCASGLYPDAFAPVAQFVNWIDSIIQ
How it was run: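 Human neutrophil elastase (20 mU/mL) in 200 mM Tris-HCl pH 7.5 with 0.01% BSA and 0.05% Tween-20, pre-incubated 5 min with test compound (DMSO final 1%). Started with 25 μM MeOSuc-Ala-Ala-Pro-Val-AMC. Fluorescence (ex 355/em 460 nm) read every 30 s for 10 min at 25 °C.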

[2] = target: T1, human neutrophil elastase (HNE); test: HNE inhibition constant; assay type: biochemical
[3] = Stability in human serum; assay type: in vitro ADME; details: 25 °C
How it was run: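 Serum prepared by clotting fresh human blood 1 h at room temperature. Test compound (10 mM DMSO stock) added to serum and incubated at 25 °C. Timed aliquots quenched in acetonitrile and centrifuged 5 min at 10 000g. Analysed by RP-HPLC: C18 column, acetonitrile/water 65/35 with 0.1% TFA, 1 mL/min, 40 °C, diode-array detection 200–300 nm. Remaining compound calculated from peak area.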

[4] = target: T2, HNE (Homo sapiens, UniProt P08246); test: Reactivation of the HNE–inhibitor complex after ultrafiltration; assay type: biochemical; details: 25 μM inhibitor, data not shown
T2 sequence (P08246 30-247 limits assumed): T1 sequence (P08246 30-247 limits assumed)

[5] = Spontaneous hydrolysis in phosphate buffer; assay type: physicochemical; details: after 60 min in aqueous buffer, absorbance at 325 nm
How it was run: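 Test compound in 0.05 M phosphate buffer, pH 7.3, at 25 °C. Absorbance at each compound's absorption maximum read over time until no further decrease (A∞). k′ taken from the slope of log(At–A∞) vs time; t1/2 = 0.693/k′.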

SMILES | HNE inhibitory activity (in words) [1] | further results
CCOC(=O)c1nn(C)c2ccccc2c1=O [Compound 5, Ethyl 1-methyl-4-oxo-1,4-dihydrocinnoline-3-carboxylate] | completely inactive | –
CCOC(=O)c1nn(Cc2cccc(C)c2)c2ccccc2c1=O [Compound 6, Ethyl 1-(3-methylbenzyl)-4-oxo-1,4-dihydrocinnoline-3-carboxylate] | completely inactive | –
Cc1cccc(C(=O)n2nc(C(=O)O)c(=O)c3ccccc32)c1 [Compound 8, 1-(3-Methylbenzoyl)-4-oxo-1,4-dihydrocinnoline-3-carboxylic acid] | loss of activity | –
Cc1cccc(C(=O)n2nc(-c3ccccc3)c(=O)c3ccccc32)c1 [Compound 11a, 1-(3-Methylbenzoyl)-3-phenylcinnolin-4(1H)-one] | loss of activity | –
Cc1cccc(C(=O)n2nc(CO)c(=O)c3ccccc32)c1 [Compound 11d, 3-(Hydroxymethyl)-1-(3-methylbenzoyl)cinnolin-4(1H)-one] | loss of activity | –
Cc1cccc(C(=O)n2ncc(=O)c3ccccc32)c1 [Compound 18a, 1-(3-Methylbenzoyl)cinnolin-4(1H)-one] | – | Ki [2]: 0.075 µM; Type of HNE inhibition ([2]; double-reciprocal Lineweaver–Burk plots): competitive inhibitors; percent of initial compound remaining ([3]; 5 min of incubation): < 3%; compound remaining ([3]; after 10 min): essentially no detectable compounds; Recovery of HNE activity after removing free inhibitor [4]: fully reversible
Cc1cccc(C(=O)N2NCC(O)c3ccccc32)c1 (stereo not drawn) [Compound 19, (4-Hydroxy-3,4-dihydrocinnolin-1(2H)-yl)(m-tolyl)meyhanone] | completely devoid of activity | –
Cc1cccc(C(=O)n2ncc(=O)c3cc([N+](=O)[O-])ccc32)c1 [Compound 21a, 1-(3-Methylbenzoyl)-6-nitrocinnolin-4(1H)-one] | – | Extent of hydrolysis [5]: hydrolyzed almost completely

— paper PMC4721940 (Journal of enzyme inhibition and medicinal chemistry, 2015)
